# Rows were chosen to be rich in hits. Some 4.6% of all compounds tested hit in one or more screens of this group.
# UCH37 DUB inh = blocks the human deubiquitinase UCH37. inhibition, % (concentration not given with the values). Q9Y5K5. 330,000 compounds, 0.33% hits. purified proteasome/UCH37, Ub-AMC cleavage fluorescence. AID 588478;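 active = mean inhibition over replicate wells above about 20%, limit read from the data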;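 also: 0% = compound-free wells with enzyme and 100% = wells lacking proteasome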
#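 Schedule: 30 min plus 25 min, room temperature / Material: human UCH37 within purified proteasomes / Technique: AMC fluorescence intensity at 355/460 nm / Buffer or medium: pH 7.4 Tris-HCl (50 mM) with ovalbumin, ATP-MgCl2, DTT / Controls: wells without proteasome as full block, compound-free enzyme plus substrate as uninhibited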
# Rtt109 HAT inh = inhibitors of Candida albicans Rtt109/Vps75 histone acetyltransferase; purified Rtt109/Vps75, ThioGlo CoA-SH fluorescence, 4 h; inhibition, % at 34.9 µM; 330,000 compounds, 0.16% hits; AID 540336;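 active = inhibition of at least 50% in every replicate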
# PfM18AAP inh = blocks P. falciparum M18 aspartyl aminopeptidase. 290,000 compounds, 1.2% hits. recombinant PfM18AAP, H-Glu-NHMec fluorogenic cleavage. inhibition, % at 7.35 µM;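 active = inhibition above the campaign mean inhibition over all tested compounds plus 3 SD, cut at about 28% in these data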;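 also: 0% = plate median of test compound wells and 100% = 2 mM ZnCl2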
# ALR inh = human ALR oxidase inhibition via reduced H2O2 | purified ALR, DTT oxidation, H2O2 HRP-luminol luminescence | 290,000 compounds, 3.8% hits | AID 485317 | P55789 | inhibition, % (test concentration not listed);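 active = mean replicate inhibition above about 79%, with every replicate also reaching it, limit read from the data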
# HDAC3 inhib = blocks human histone deacetylase 3; recombinant HDAC3, fluorogenic peptide/trypsin coupled, fluorescence; 320,000 compounds, 0.15% hits; inhibition, % at 8.3 µM; AID 2718; in the data active = inhibition above about 26%, passing the limit was not always enough
# FAS-TE inh = blocks the thioesterase domain of human fatty acid synthase | AID 602261 | P49327 | inhibition, % at 15 µM | 360,000 compounds, 0.67% hits | recombinant FAS-TE, OMFH fluorogenic substrate, fluorescence endpoint;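 active = compounds whose normalised, plate-corrected inhibition of enzyme fluorescence in the single-dose primary screen is 50% or more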;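 also: 0% = DMSO with enzyme and 100% = substrate without enzyme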
# Starred values were filed as active, the others as inactive; · = no result shown.
SMILES,UCH37 DUB inh,Rtt109 HAT inh,PfM18AAP inh,ALR inh,HDAC3 inhib,FAS-TE inh
COc1ccc2c(c1OC)C(=O)N(c1cccc(NC(C)=O)c1)C2,3,·,-11,97*,1,-4
CCN(CC)CCCn1c2c(c(SCC(=O)Nc3cccc(C(C)=O)c3)nc1=O)CCC2,4,11,·,99*,-1,-8
CCOC(=O)c1c(NC(=O)C(=O)NN=C(C)c2ccc(OC)cc2)sc2c1CCCCC2,-174,·,·,·,·,·
O=C(c1[nH]c(C(F)(F)F)nc1-c1ccccc1)N1CCc2c([nH]c3ccccc23)C1,·,·,·,·,·,-5
CN(C)c1cccc(C(=O)NCc2ccccc2)c1,-9,-3,6,96*,-18,-2
Clc1ccc(C2=CSC3=NCCN23)cc1Cl,5,-2,-2,97*,6,-216
Oc1ccc(-c2[nH]ncc2-c2cnn(-c3ccccc3)c2)c(O)c1,1,9,11,98*,1,-54
C=C(C)C1CC=C(C)C(=NNC(=O)c2ccc(NC(=O)CC)cc2)C1 (stereo unspecified),2,·,·,·,·,·
CCc1ccc(OCC(=O)NN=C2CC(=O)c3ccccc32)cc1,8,·,·,·,·,·
CN1/C(=C\C=N\NC(=O)c2ccccc2Br)C(C)(C)c2ccccc21,·,4,31*,·,·,-20
CCCC(c1nnnn1C(C)(C)C)N1CCN(c2ccccc2)CC1 (stereo unspecified),6,2,-3,98*,-4,4
Cc1ccc(NCc2nnc(SCC(=O)OC3CCCCC3)o2)c(C)c1,2,-20,13,98*,14,8
CC(=O)CSc1nnc(Cc2ccc([N+](=O)[O-])cc2)o1,4,-4,7,·,28*,-8
O=C(O)CCC(=NNC(=O)c1ccc(-c2ccccc2)cc1)c1ccccc1,4,·,·,·,·,·
N#CC(=Cc1ccncc1)c1ccccc1,·,2,·,·,·,-6
COc1ccccc1-n1c(-c2cc(-c3ccc(F)cc3)n[nH]2)n[nH]c1=S,2,7,5,77*,10,-4
CC(/C=N/n1c(-c2n[nH]c3c2CCC3)n[nH]c1=S)=C\c1ccco1,·,7,10,94*,7,2
C=CCNC(=O)c1onc(CSc2ccc(C)c(C)c2)c1C(=O)O,5,-6,-2,98*,-4,-5
Cc1cc(Cc2cc(C)c(N)cc2C)c(C)cc1N,1,-3,0,97*,-10,-3
Cc1ccccc1S(=O)(=O)N=C(c1ccccc1)N(C)C,5,·,·,·,·,·
COc1ccc(C=NNC(=O)C2C(=O)NCC2c2ccccc2)c(OC)c1 (stereo unspecified),7,·,·,·,·,·
CCOC(=O)c1ccc(CSC(=N)N)o1,5,-21,-6,99*,-1,-8
CNS(=O)(=O)c1ccc(C)c(S(=O)(=O)NC)c1,4,5,-1,-2,-1,-10
CN(C)c1ccc(C=NN2CCN(Cc3ccccc3Cl)CC2)cc1,1,·,·,·,·,·
COc1ccc2nc(C)cc(Nc3ccc(N4CCN(C)CC4)cc3)c2c1,13,-5,4,96*,7,-6
SMILES,UCH37 DUB inh,Rtt109 HAT inh,PfM18AAP inh,ALR inh,HDAC3 inhib,FAS-TE inh
Brc1cccc(C2Nc3cccc4cccc(c34)N2)c1,4,0,24,1,-4,26
Cc1ccc(CN2CCN(/N=C/c3ccccc3)CC2)cc1,·,-17,1,-1,4,10
CC1(C)OC(c2ccccc2)=C/C(=C/C=N/NC(=O)c2ccncc2)O1,·,19,-9,98*,-2,3
CN(C)Cc1c(C(=O)NN=Cc2cccc(OCc3c(F)cccc3Cl)c2)nnn1-c1nonc1N,3,·,·,·,·,·
C/C(=N\NC(=O)c1ccc(O)cc1)c1ccc(N2CCOCC2)cc1,·,-5,1,42,-5,-2
COc1cccc(C=Nc2ccc(N3CCOCC3)cc2)c1O,4,-5,-16,99*,2,-4
O=C(NC(=S)N1CCN(c2ccc(F)cc2)CC1)c1cccs1,-1,0,5,95*,-3,1
CCOc1cccc(-c2c(C(=O)NN=Cc3ccsc3)nnn2-c2nonc2N)c1,3,·,·,·,·,·
O=C(COc1ccc(Br)cc1Cl)NC(=S)N1CCc2ccccc21,1,·,6,-8,0,23
